Bioassay records: PubChem BioAssay, several laboratories
Rin1-Abl PPI inh – inhibitors of Rin1-Abl protein binding, primary screen, biochemical, TR-FRET. Tyrosine-protein kinase ABL1 (Homo sapiens) + Ras and Rab interactor 1 (Homo sapiens), …. inhibition, % at 7.35 µM. hit rate 0.4% among 360,000. AID 588664, 2011; in the data active = inhibition above about 5%, passing the limit was not always enough
Myeloid diff 2 – induction of myeloid progenitor differentiation, primary screen, cell-based, flow cytometry, MLPCN library; ER-HoxA9 myeloid progenitors, lysozyme-GFP differentiation; calls only at 10 µM; hit rate 1% among 360,000; AID 624256, 2012;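 active = normalized GFP-positive differentiation at or above the plate's own cutoff, the solvent-only control mean plus 3 SD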;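 also: cells exposed to compound for four days before flow analysis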
GRK2 aptamer HTS – compounds blocking aptamer binding on GRK2 – biochemical, human GRK2, bead flow cytometry, HTS, primary screen; Beta-adrenergic receptor kinase 1 (Homo sapiens), P25098; FAM-aptamer displacement from GRK2; inhibition of aptamer binding, % at 10 µM; hit rate 0.59% among 330,000;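 active = inhibition of aptamer binding above 40%, roughly 3 SD of noise, on plates passing a quality check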;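 also: median bead fluorescence of bound FAM aptamer so fluorescent compounds give negative values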
Target sequence (P25098 whole entry, looked up): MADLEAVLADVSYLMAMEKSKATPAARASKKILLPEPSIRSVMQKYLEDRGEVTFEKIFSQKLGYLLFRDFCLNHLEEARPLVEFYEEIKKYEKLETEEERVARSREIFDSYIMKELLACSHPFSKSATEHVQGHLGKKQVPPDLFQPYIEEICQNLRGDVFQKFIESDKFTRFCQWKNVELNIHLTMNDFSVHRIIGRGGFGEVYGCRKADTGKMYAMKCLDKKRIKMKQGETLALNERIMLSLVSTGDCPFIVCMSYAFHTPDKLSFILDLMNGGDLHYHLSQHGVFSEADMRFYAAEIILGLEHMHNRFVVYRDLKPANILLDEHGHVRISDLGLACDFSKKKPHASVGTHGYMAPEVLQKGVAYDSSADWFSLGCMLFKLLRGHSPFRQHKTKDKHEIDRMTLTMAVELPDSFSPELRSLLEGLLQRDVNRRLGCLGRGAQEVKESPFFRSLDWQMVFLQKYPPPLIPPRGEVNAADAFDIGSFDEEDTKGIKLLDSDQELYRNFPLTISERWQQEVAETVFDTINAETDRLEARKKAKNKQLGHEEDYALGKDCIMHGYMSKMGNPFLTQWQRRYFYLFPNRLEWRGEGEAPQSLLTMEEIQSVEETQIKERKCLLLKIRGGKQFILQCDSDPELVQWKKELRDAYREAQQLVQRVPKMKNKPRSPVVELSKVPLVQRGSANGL
T cell HTS – modulators of CD8 T cell-vesicle binding, primary screen, mouse 2C CD8+ T cells, flow cytometry; 2C CD8+ T cell-vesicle binding; active compounds read low; response (vesicle binding), % at 7 µM; hit rate 0.068% among 330,000; AID 2052, 2009;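 active = response, share of CD8 T cells binding vesicles, and their 90th percentile fluorescence all below set limits, cut at about 80% in these data, passing the limit was not always enough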;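 also: values below 100% mean blocked vesicle binding to the CD8+ T cells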
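Test system: purified 2C TCR transgenic mouse naive CD8+ T cells. Probe or stimulus: QL9-peptide-loaded Drosophila micro-vesicles bearing Ld, ICAM-1 and B7-1. Incubation: binding step 1.5 h, 37 °C, antibody labelling 20 min, ice. Measured by: flow cytometry of vesicle-bound cells.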
SKN-1 inh – suppressors of acrylamide-induced Pgst-4::GFP reporter in worms, primary screen, SKN-1 inhibitor project, whole organism, uHTS, GFP/RFP fluorescence ratio, strain VP596 | hit rate 0.49% among 360,000 | C. elegans VP596 Pgst-4::GFP/RFP ratio, 24 h | inhibition, % at 21.8 µM;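 active = interference check ratio from 0.5 to 1.5 plus GFP to RFP signal ratio inhibition reaching or exceeding a fixed threshold, cut at about 30% in these data, passing the limit was not always enough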
Rce1 inhib – yeast Rce1p protease inhibitors, primary screen, biochemical, fluorescence, cell-free homogeneous. yeast membranes, quenched prenylated peptide cleavage fluorescence. hit rate 0.27% among 290,000. CAAX prenyl protease 2 (Saccharomyces cerevisiae (strain ATCC 204508 / S288c)), Q03530. calls only;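 active = fall in fluorescence gain of 50% or more versus controls, with final raw signal at or below 3038400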
Each line names hits and unclear results; the compound was inactive in the other large screens. Only some compounds are listed: those with a hit (about 2.6% of all), similar ones and a draw of the others.

C=CCNC(=O)c1cc2c(=O)n3cccc(C)c3nc2s1	none
CCCCN(C(=O)c1cc(-c2ccncc2)nc2ccccc12)c1c(N)n(CC(C)C)c(=O)[nH]c1=O	none (no result: Rce1 inhib)
CCOC(=O)/C=C/C(=O)Nc1ccc(S(=O)(=O)Nc2cc(OC)nc(OC)n2)cc1	none (no result: GRK2 aptamer HTS, T cell HTS, Rce1 inhib)
CCc1cc(=O)oc2cc(OCC(=O)N3CCC(C(=O)O)CC3)ccc12	Rce1 inhib active
Cc1cc(C(=O)c2ccc3ccccc3c2)c(C)o1	none
Cc1cc(C)c(NC(=O)COC(=O)C2CCN(c3ccc(C(F)(F)F)cn3)CC2)c(Cl)c1	SKN-1 inh 36
Cc1ccc(S(=O)(=O)Nc2ccc3c(c2)C(=O)N([C@H](C)CO)C[C@H](C)[C@@H](CN(C)C(=O)Nc2ccc(C(F)(F)F)cc2)O3)cc1	Myeloid diff 2 active (no result: Rce1 inhib)
O=C(Cn1cccc1C(=O)c1ccccc1)NCc1ccccc1	none
Cc1nc(N2N=C(c3ccc(Cl)cc3)CC2c2ccco2)sc1C(=O)N(C)C (centres undefined)	Myeloid diff 2 active
Nc1nc2c(ncn2COC(CO)CO)c(=O)[nH]1	Myeloid diff 2 active, Rce1 inhib active
Cc1cc(C)c(NC(=O)C2CCCN(S(=O)(=O)c3c(C)noc3/C=C/N(C)C)C2)c(C)c1 (centres undefined)	none
CC(=O)c1cc(CN2CCCCC2)cc(OC(C)C)c1	none (no result: Rce1 inhib)
COc1ccc(CN(C(=O)CNC(=O)c2ccco2)C(C(=O)NCC2CCCO2)c2ccccc2)cc1 (centres undefined)	none
COc1cc(C(=O)OCC(=O)Nc2ccc(SC(F)F)cc2)cc(OC)c1OC	Rce1 inhib active
COc1cccc(-c2nc(-c3cccs3)no2)c1	SKN-1 inh 46
Cc1ccc(N(CC(=O)Nc2ccc(S(=O)(=O)N3CCOCC3)cc2)S(C)(=O)=O)cc1C	none
CCSCCOC(=O)C1=C(C)NC(=O)NC1c1ccccc1 (centres undefined)	Rce1 inhib active
N#CC(c1ccc(Cl)cc1)c1ccc2c(C(F)(F)F)cc(C(F)(F)F)nc2n1 (centres undefined)	SKN-1 inh 37
CC1(C(=O)Nc2ccc(Cl)cc2)Cc2c(-c3ccc(C(N)=O)cc3)ccnc2O1 (centres undefined)	none (no result: GRK2 aptamer HTS, T cell HTS, Rce1 inhib)
CCOC(=O)C1(Cc2cccc(F)c2)CCN(Cc2nc(CC)[nH]c2C)CC1	Myeloid diff 2 active
COc1ccc(-c2csc3ncn(-c4ccccc4)c(=O)c23)cc1OC	none
O=C(c1ccc(Br)cc1)c1cc([N+](=O)[O-])ccc1N1CCOCC1	SKN-1 inh 65.2 (no result: Myeloid diff 2)
CCOC(=O)c1c(-c2ccccc2)csc1NC(=O)/C(C#N)=C/c1ccc(O)c(OC)c1	Myeloid diff 2 active
Cc1cccc(C(=O)Nc2cccc3c2CCCC3)c1	none
Clc1ccc2c(c1)c1cc(Cl)ccc1n2CN1CCOCC1	SKN-1 inh 33
O=C(CN1C(=O)c2ccccc2S1(=O)=O)N1CCCCC1	none
O=C(C1CCCCC1)N1C[C@@H](n2cc(-c3ccc(F)cc3)nn2)[C@H](O)C[C@@H]1c1ccc(Cl)cc1	none (no result: GRK2 aptamer HTS, T cell HTS, Rce1 inhib)
COc1ccc(-c2nn(-c3ccccc3)cc2N)cc1	Myeloid diff 2 active
COc1ccccc1C(=O)OCC(=O)NC1CCCC1	Myeloid diff 2 active
CCn1c(=O)cc(OCC(=O)N2CCCC2)c2ccccc21	Rin1-Abl PPI inh 9.0
O=C(c1ccc(Cl)cc1)c1cc([N+](=O)[O-])ccc1N1CCOCC1	Myeloid diff 2 inconclusive, SKN-1 inh 66.7
C[C@@H]1CC=C[C@H]2[C@H]1C(=O)N(Cc1ccccc1)[C@H]2c1ccc(-c2ccoc2)cc1F	none
C=CCn1cc(-c2ccccc2)cc(C#N)c1=O	Rce1 inhib active
O=C(Nc1ccccc1)c1ccc(-c2ccc(Br)cc2)o1	none
O=S(=O)(c1ccc(Br)cc1F)N1CC[C@H](O)C1	none (no result: GRK2 aptamer HTS, T cell HTS, Rce1 inhib)
N/C(=N\OC(=O)c1ccc(Cl)cc1Cl)c1ccncc1	SKN-1 inh 40
C[C@H](CO)N1C[C@H](C)[C@@H](CN(C)C(=O)Nc2ccc(C(F)(F)F)cc2)Oc2ccc(NS(=O)(=O)c3cn(C)cn3)cc2C1=O	Myeloid diff 2 active (no result: Rce1 inhib)
CN(CCc1ccccc1)C(=O)c1ccc(NC(=O)Cc2cccc(NC(=O)C3CCN(C(=O)C4CC4)CC3)c2)cc1	none (no result: GRK2 aptamer HTS, T cell HTS, Rce1 inhib)
N#Cc1ccc(C(=O)NCC(c2ccco2)N2CCCC2)cc1 (centres undefined)	none
CC1(C)CC(C(CCN(Cc2ccccc2)C(=O)c2ccco2)c2ccc(F)cc2)CCO1 (centres undefined)	none
COc1ccc2[nH]c(C)c(CCN(Cc3cccs3)C(=S)Nc3ccccc3)c2c1	none
Cc1cc2cc(CNC(=O)c3ccc(S(=O)(=O)N(C)C)cc3)ccc2n1C	SKN-1 inh 45
Cc1cc(Oc2ccc(N)cn2)ccc1Cl	Myeloid diff 2 active
COc1ccc2c(c1OC)C(=O)OC2Nc1nc(-c2ccc(-c3ccccc3)cc2)cs1 (centres undefined)	SKN-1 inh 65
CC[C@@]1(C(=O)OC)N[C@H](CN(C)C(=O)Nc2ccc(C)cc2)[C@@H]2C(=O)N(C)C(=O)[C@@H]21	none (no result: Rce1 inhib)
Clc1ccc(-c2nc(Cc3ccccc3Cl)no2)cc1	none
CCCC(=O)N1CCN(c2ccc(NC(=O)c3cc4ccccc4o3)cc2Cl)CC1	Rce1 inhib active
COc1cc(OC)cc(C(=O)N2CCC(n3c(C)nc4cc(F)ccc43)CC2)c1	Myeloid diff 2 active
N#C/C(C(=O)NCc1ccccc1)=C1/N=C(NC(=O)c2cccs2)c2ccccc21	Myeloid diff 2 active
COc1ccc(OC)c(Cc2nnc(CCC(=O)N3CCN(C4CCCC4)CC3)o2)c1	Rce1 inhib active
CCN(CC)C(=O)C1=C(C)N(CCCN2CCCC2=O)C(=O)C(CC(=O)NC(c2ccccc2)c2ccccc2)C1 (centres undefined)	none (no result: GRK2 aptamer HTS, T cell HTS, Rce1 inhib)
CCN(C(=O)c1ccc(S(=O)(=O)N2CCCC2)cc1)C1CCS(=O)(=O)C1 (centres undefined)	none
O=c1cc(-c2ccccc2Cl)oc2cccc(O)c12	none
COc1cc(OC)c(/C=C2\SC(=O)N(CC(=O)Nc3ccccc3F)C2=O)c(OC)c1	none
O=C(NCc1ccncc1)c1ccc(Br)cc1	none
CCc1nc2ccc(C(=O)NCCC(C)C)cn2c1N(C)Cc1ccc(OC)cc1	none (no result: GRK2 aptamer HTS, T cell HTS, Rce1 inhib)
C=CCNc1nc2cc(-c3cccc(NC(C)=O)c3)sc2c(=O)n1C	none (no result: GRK2 aptamer HTS, T cell HTS, Rce1 inhib)
